Experimental data from different studies.
Each line is one published result; the experiments were not run side by side.
RET V804M: Proto-oncogene tyrosine-protein kinase receptor Ret (RET, Homo sapiens, UniProt P07949, V804M)
RET V804L: Proto-oncogene tyrosine-protein kinase receptor Ret (RET, Homo sapiens, UniProt P07949, V804L)
RET: Proto-oncogene tyrosine-protein kinase receptor Ret (RET, Homo sapiens, UniProt P07949)
RET Y791F: Proto-oncogene tyrosine-protein kinase receptor Ret (RET, Homo sapiens, UniProt P07949, Y791F)
RET M918T: Proto-oncogene tyrosine-protein kinase receptor Ret (RET, Homo sapiens, UniProt P07949, M918T)

Compound	target	test	conditions	measurement	value
Nc1ncnc2occ(-c3ccc(NC(=O)Nc4cc(C(F)(F)F)ccc4F)cc3)c12	RET V804M	cell-free assay	20 µM	remaining signal	0%
CNC(=O)c1cc2c(Oc3ccc(NC(=O)C4(C(=O)Nc5ccc(F)cc5)CC4)cc3)ccnc2cc1OC	RET V804L	enzyme activity, inhibitor, radiometric	1 µM	inhibition	90%
COc1cc2ncnc(Nc3ccc(Oc4ccccc4)cc3C)c2cc1OC	RET V804L	enzyme activity, inhibitor	1 µM	inhibition	3%
O=S(=O)(NC1CCC(c2cc(F)ccc2F)(S(=O)(=O)c2ccc(Cl)cc2)CC1)C(F)(F)F (stereo not drawn)	RET V804M	cell-free assay, competition with immobilised ligand	1 µM	remaining binding	100%
CO[C@]1(C(=O)N[C@@H](C)c2ccc(-n3cc(F)cn3)nc2)CC[C@H](c2nc(C)cc(Nc3cc(C)[nH]n3)n2)CC1	Proto-oncogene tyrosine-protein kinase receptor Ret (RET, Homo sapiens, UniProt P07949, L772A)	thermal stability, DSF	10 µM	ΔTm	11.7 °C
Cc1cc(C)c(-n2ccn3nc(-c4cccnc4)cc23)cc1NC(=O)c1cc(C#N)cc(S(F)(F)(F)(F)F)c1	RET V804L	cell-free assay, competition with immobilised ligand	0.1 µM	remaining binding	93.6%
CCOC(=O)N1CCN(c2nc(Nc3ccc(C)cc3)c3nn[nH]c3n2)CC1	RET	enzyme activity, inhibitor, radiometric	0.1 µM	remaining activity	128%
CN(CCCC(F)(F)F)c1nccc(-c2cnn3ncccc23)n1	RET V804M	binding	1 µM	remaining binding	100%
CC/C(=N\NC(=O)NCc1cccc(O)c1)c1ccc(O)c(C)c1O	RET Y791F	enzyme activity, inhibitor	0.1 µM	inhibition	2.9%
CCC(=N\O)/C(C)=C/c1ccc(F)cc1	RET M918T	cell-free assay, competition with immobilised ligand	1 µM	remaining binding	100%
Nc1nc(SCC(=O)Nc2ccc3c(c2)OCO3)[nH]c(=O)c1NC(=O)c1ccc(F)c(F)c1	RET	enzyme activity, inhibitor, radiometric	0.1 µM	remaining activity	109%
C[C@@H]1CCN(c2nccc(-c3cnn4ncccc34)n2)C1	RET M918T	binding	1 µM	remaining binding	100%
COc1cc(-c2cc(-c3ccc(N4CCNCC4)cc3)cnc2N)cc(OC)c1OC	RET Y791F	enzyme activity, inhibitor	0.1 µM	inhibition	3%
O=C(COc1ccc(Cl)cc1C(=O)Nc1ccccc1)Nc1cc(Cl)ccc1-n1cncn1	RET	enzyme activity, inhibitor, radiometric	0.1 µM	remaining activity	107%
Cc1cnn2ncc(-c3ccnc(N(C)C)n3)c2c1	RET V804M	binding	1 µM	remaining binding	100%
CNCc1ccc(-c2cc(-c3nc(-c4ccc(S(=O)(=O)C(C)C)cc4)cnc3N)on2)cc1	RET	enzyme activity, inhibitor	0.4 µM	inhibition	22%
O=C1Nc2ccc(Cl)cc2C1=Cc1cc(Cl)c(O)c(Cl)c1	RET	cell-free assay	0.5 µM	remaining signal	80.4%
Cc1cc(NC(=O)Nc2c(NC3CCCC3)c3ccccc3oc2=O)ccc1Br	RET	enzyme activity, inhibitor, radiometric	10 µM	remaining activity	67.7%
COc1cc2ncnc(Nc3ccc(Oc4ccccc4)c(C)c3C)c2cc1OC	RET V804L	enzyme activity, inhibitor	1 µM	inhibition	2%
Nc1cnc(N2CCc3cc(S(=O)(=O)Nc4c(F)cc(Cl)cc4F)cc(N4CCCC4=O)c32)nc1	RET	cell-free assay, competition with immobilised ligand	1 µM	remaining binding	89%

Compound	target	test	conditions	measurement	value
COc1cc(NC(=O)Nc2cc(OC)c3nc(NC(=O)c4ccccc4)sc3c2)cc(OC)c1	RET	enzyme activity, inhibitor, radiometric	10 µM	remaining activity	101%
COc1ccc(COc2ccc(Cc3cnc(N)nc3N)cc2OC)cc1	RET	cell-free assay	0.5 µM	remaining signal	108%
c1cnn2ncc(-c3ccnc(N4CCC45COC5)n3)c2c1	RET V804M	binding	1 µM	remaining binding	100%
Cc1ccc(NC(=O)c2ccc(C)c(C(F)(F)F)c2)cc1C#Cc1nn(C2CCC(O)CC2)c2ncnc(N)c12 (stereo not drawn)	RET V804M	cell-free assay	10 µM	remaining signal	-2%
CC(=O)Nc1c(C(C)=O)c(=O)n(C)c2nc(-c3ccc(Cl)cc3Cl)c(-c3ccc(Cl)cc3)cc12	RET	cell-free assay, competition with immobilised ligand	1 µM	remaining binding	100%
CNC(=O)c1cc(Oc2ccc(NC(=O)Nc3ccc(Cl)c(C(F)(F)F)c3)cc2)ccn1	RET	cell-free assay	0.5 µM	remaining signal	1.78%
COc1cc(NC(=O)Nc2ccc(Br)cc2)cc2sc(NC(=O)c3ccccc3)nc12	RET	enzyme activity, inhibitor, radiometric	0.1 µM	remaining activity	120%
O=C(Nc1cccnn1)N1CCC(=Cc2cccc(Oc3ccc(C(F)(F)F)cn3)c2)CC1	RET V804M	cell-free assay, competition with immobilised ligand	1 µM	remaining binding	100%
Cc1cc(NC(=O)c2cccc3cc(-c4cccc5[nH]nc(N)c45)ccc23)ccc1F	RET V804M	enzyme activity, inhibitor	0.1 µM	activity vs control	117%
N[C@H]1CCN(c2nccc(-c3cnn4ncccc34)n2)C1	RET M918T	binding	1 µM	remaining binding	90%
Cc1ccc(NC(=O)Nc2ccc(Nc3cc(-n4ccnc4)nc(C)n3)cc2)c(C)c1	RET	enzyme activity, inhibitor, radiometric	10 µM	remaining activity	68.1%
C#Cc1cccc(Nc2ncnc3cc(OCCOC)c(OCCOC)cc23)c1	RET	cell-free assay	0.5 µM	remaining signal	48.6%
COc1ccc(CN2C3CC2CN(c2ccc(-c4cc(OCC(C)(C)O)cn5ncc(C#N)c45)cn2)C3)cn1	RET	thermal stability, DSF	10 µM	ΔTm	9.5 °C
CC(=O)Nc1cccc2c1CCN(C(=O)CCNC(=O)c1ccsc1)C2	RET	enzyme activity, inhibitor, radiometric	0.1 µM	remaining activity	104%
CCS(=O)(=O)c1cc2cc(C[C@](O)(CC(C)(C)c3ccc(F)cc3C(N)=O)C(F)(F)F)[nH]c2cn1	RET V804L	cell-free assay, competition with immobilised ligand	1 µM	remaining binding	100%
Cc1ccc(C(=O)Nc2ccc(CN3CCN(C)CC3)c(C(F)(F)F)c2)cc1C#Cc1cnc2cccnn12	RET V804L	enzyme activity	23.5 nM	remaining activity	17%
COc1cccc(CNC(=O)c2nc3scc(COCc4ccc(C(=O)O)cc4)c3c(=O)[nH]2)c1	RET V804M	cell-free assay, competition with immobilised ligand	1 µM	remaining binding	95.3%
CN(C)c1ncc(F)c(-c2cnn3ncccc23)n1	RET	binding	1 µM	remaining binding	97%
CCCOc1ccc(OC)c(F)c1C(=O)c1ccc(C(=O)N[C@@H]2CNC[C@H]2NC(=O)c2ccc3[nH]ncc3c2)cc1	RET	enzyme activity, inhibitor	0.5 µM	remaining activity	54%
